# Bioassay records (PubChem)
# T cell HTS: modulators of CD8 T cell-vesicle binding, primary screen, mouse 2C CD8+ T cells, flow cytometry; hit rate 0.068% among 330,000; 2C CD8+ T cell-vesicle binding; stronger effect = lower value; response (vesicle binding), % at 7 µM;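 active means response, share of CD8 T cells binding vesicles, and their 90th percentile fluorescence all below set limits, cut at about 80% in these data, passing the limit was not always enough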;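 further: values below 100% mean blocked vesicle binding to the CD8+ T cells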
#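 material = purified 2C TCR transgenic mouse naive CD8+ T cells | controls = Unloaded micro-vesicles (low), QL9 vesicles with 0.7% DMSO (high) | detection = cytometric PE anti-B7-1 and Alexa647 anti-CD8 signals after 1% paraformaldehyde fixation | incubation = binding step 1.5 h, 37 °C, antibody labelling 20 min, ice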
# LAP4-GFP MLPCN: modulators of LAP4-GFP expression in yeast, primary screen, S. cerevisiae, multiplex flow cytometry, MLPCN library; hit rate 0.34% among 320,000; GFP response vs DMSO, % at 10 µM; 3 h; median GFP as percent of DMSO wells;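 active means GFP response vs DMSO above a set limit, about the screen mean plus 3 SD, cut at about 150% in these data; inconclusive means under 70 cell events counted for the yeast strain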
# MEP2-GFP yeast: modulators of MEP2-GFP levels in yeast, primary screen, S. cerevisiae, multiplex flow cytometry, MLPCN library | hit rate 0.51% among 330,000 | GFP response vs DMSO, % at 10 µM | S. cerevisiae MEP2-GFP strain, 3 h; 100% = DMSO control level | AID 2016, 2009;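 active means GFP response versus DMSO above a set limit, roughly screen mean plus 3 SD, cut at about 180% in these data; inconclusive means fewer than 70 cells counted for a yeast strain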;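 further: median GFP fluorescence of the barcode-gated MEP2-GFP cells per well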
# CIT2 TOR yeast: modulators of CIT2-GFP expression in yeast, primary screen, S. cerevisiae, GFP fusion, multiplex flow cytometry, MLPCN library; GFP response vs DMSO, % at 10 µM; S. cerevisiae CIT2-GFP strain, 3 h; 100 means same as DMSO wells; hit rate 0.065% among 320,000;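 active means GFP response relative to DMSO above a set limit, near the screen mean plus 3 SD, cut at about 150% in these data; inconclusive means Fewer than 70 cells measured for a yeast strain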;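 further: ratio of well median GFP fluorescence to mean of DMSO wells on the plate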
# RPL19A-GFP yeast: RPL19A-GFP expression modulators in yeast, primary screen, cell-based, S. cerevisiae, multiplex flow cytometry, MLPCN; S. cerevisiae RPL19A-GFP strain, 3 h; stronger effect = lower value; hit rate 0.3% among 330,000; percent response vs DMSO, % at 10 µM;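 active means percent response vs DMSO below 50%; inconclusive means fewer than 70 events counted for the yeast strain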;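 further: median channel GFP fluorescence of the barcoded RPL19A-GFP strain; ratio of sample median GFP to plate DMSO average so 100% = DMSO; lower means less RPL19A-GFP as with rapamycin TOR inhibition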
# AGP1-GFP MLPCN: modulators of AGP1-GFP expression in yeast TOR pathway, primary screen, cell-based, multiplex flow cytometry, S. cerevisiae, MLPCN library. 3 h; GFP as percent of DMSO wells. GFP response vs DMSO, % at 10 µM. hit rate 0.02% among 320,000. AID 2066, 2009;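 active means GFP response relative to DMSO above a set limit, near screen average plus 3 SD, cut at about 150% in these data; inconclusive means fewer than 70 cells counted for the yeast strain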;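 further: median GFP channel fluorescence of the gated AGP1 strain per well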
# An asterisk follows results filed as active; u = inconclusive; x = not tested or not shown; ! = a repeat was not active; [ ] = remark or other dose. Shown are actives, neighbours in structure and some others; about 0.96% of the full set was active somewhere.
SMILES,T cell HTS,LAP4-GFP MLPCN,MEP2-GFP yeast,CIT2 TOR yeast,RPL19A-GFP yeast,AGP1-GFP MLPCN
Cc1ccc2c(c1)nnn2C1CCN(S(=O)(=O)c2ccc(C(=O)N(C)C)cc2)CC1,686,98,107,109,106,109
O=C(CNC(=S)N(Cc1ccccc1F)C1CCCCC1)NCCCN1CCOCC1,317,86,317*[may fluoresce violet],u,56,u
CCN(CC)S(=O)(=O)c1ccc(N/N=C/c2cc(OC)c(OC)cc2OC)nc1,372,88,201*[may fluoresce violet],u,68,22
Cc1oc2c(CN3CCCC(C)C3)c(O)ccc2c(=O)c1-c1ccccc1 (configuration not stated),597,99,253*,94,50,56
CC[n+]1c(/C=C/C=C/N(C(C)=O)c2ccccc2)sc2ccccc21,69,273*,514*,395*,105,148
CCc1nnc(NC(=O)CSc2nnc(CNc3cccc(Cl)c3)n2CC)s1,95,96,98,104,98,102
O=C1CCCCN1CC(=O)N1CCCC(Nc2ccc(F)cc2)C1 (configuration not stated),323,89,114,102,94,91
Cc1nn(Cc2ccc([N+](=O)[O-])cc2)c(=O)n1-c1cccc(Cl)c1,0,140,217*,116,96,108
Cc1cc(C)c2c(n1)SCC(=O)N2CC(=O)Nc1cc(F)ccc1F,484,115,105,96,105,98
CCC(C)[C@H](NC(=O)N1CC(=O)Nc2ccccc21)C(=O)N1CCC[C@H]1C(=O)O (some centres not stated),336,100,105,99,101,104
CCOC(=O)c1ccc(N2CN(C3CCCCC3)CNC2=S)cc1,162,98,237*[may fluoresce violet],u,31*[may fluoresce violet],u
O=C(Nc1ccc(Cl)cc1)C1CCCN(C2=NS(=O)(=O)c3ccccc32)C1 (configuration not stated),433,91,100,92,93,94
Nc1ccc2oc(=O)c3ccccc3c2c1,296,71,231*[may fluoresce violet],u,34*[may fluoresce violet],u
CCOc1ccc(N(CC(=O)OC)S(=O)(=O)c2ccc(OC)c(OC)c2)cc1,503,80,205*[may fluoresce violet],u,56,x
COc1cc2cc(C(N)=O)c(N)nc2cc1OC,172,97,216*[may fluoresce violet],u,44*[may fluoresce violet],u
CCCN(CCC)c1ccc(/C=C/c2ccc3cc(OCC)ccc3n2)cc1,86,96,231*[may fluoresce violet],u,76,15
COc1ccc(-c2cc(CNS(=O)(=O)c3ccc(NC(C)=O)cc3)on2)cc1,0.0*,76,87,97,90,84
CC1=NN(c2nc(C)cc(C)n2)C(=O)C1CCC(C)C (configuration not stated),240,99,108,101,97,99
Nc1ccc(C(=O)O)c(O)c1,371,384*![may fluoresce red],94,79,u,84
Cc1cc(NC(=O)c2ccno2)no1,189,107,112,156*[may fluoresce green],92,113
O=c1c(Cl)c(Nc2cccc(Cl)c2)cnn1-c1nc2ccccc2s1,640,108,123,93,100,102
COc1ccc(CCn2c(=N)c(C(=O)NC3CCCC3)cc3c(=O)n4ccccc4nc32)cc1OC,478,94,111,95,98,97
CCOC(=O)N1CCN(C(=O)CCc2ccc(S(=O)(=O)NCCc3ccccc3)cc2)CC1,x,161*,193*,153*,108,108
O=C1C2=C(NC(=S)NC2c2ccc(Cl)cc2)NC(c2ccc(Cl)cc2)N1c1ccc(Cl)cc1 (configuration not stated),419,u,391*[may fluoresce violet],u,56,u
O=C(Nc1ccc(S(=O)(=O)N2CCCC2)cc1)C1CCCN1C(=O)c1cccs1 (configuration not stated),400,111,105,111,108,107
SMILES,T cell HTS,LAP4-GFP MLPCN,MEP2-GFP yeast,CIT2 TOR yeast,RPL19A-GFP yeast,AGP1-GFP MLPCN
Cc1cc(NC2CCCCC2)nc(NCc2ccccc2)n1,145,103,114,115,111,108
CCN1CCN(c2cc(C)c3cc(NC(=O)c4ccc(OC)c(OC)c4)ccc3n2)CC1,979,102,99,98,101,97
O=C(CNC(=O)c1ccccc1F)Nc1ccc2c(c1)OCO2,545,94,91,98,93,90
Cc1cccn2c(=O)c(/C=C(\C#N)C(=O)NC3CCS(=O)(=O)C3)c(Oc3ccccc3Cl)nc12 (configuration not stated),212,67,234*[may fluoresce violet],u,51,u
Cn1ccnc1SCC(=O)Nc1ccc2nc(SCC(=O)NC3CC3)sc2c1,286,90,280*[may fluoresce violet],u,x,u
Cc1ccnc(SCC(=O)N2CCC(C(N)=O)CC2)n1,322,98,358*[may fluoresce violet],u,15*[may fluoresce violet],u
Cc1ccc(C(=O)CN(CCCC(N)=O)S(=O)(=O)c2ccc([N+](=O)[O-])cc2)cc1,532,114,92,111,109,100
COCCC(=O)N1CCC(Oc2ccc(C(=O)N3CCC[C@H]3CO)cc2)CC1,184,85,104,93,108,93
CCc1ccc2nc(N(CCCN(C)C)C(=O)c3ccc(C(=O)c4ccccc4)cc3)sc2c1,168,79,102,101,105,87
NC(=O)Cn1nc(-c2ccccc2)nc1-c1ccccc1,326,115,93,85,93,103
CCOc1ccc(OCC)c(S(=O)(=O)n2ccnc2C)c1,0,92,110,99,95,92
CC1C(=O)Nc2ccccc2N1C(=O)c1ccc(Cl)c(Cl)c1 (configuration not stated),177,94,109,103,110,106
COc1ccc(S(=O)(=O)Nc2cc(S(=O)(=O)c3ccccc3)c(O)cc2C)cc1,264,105,104,118,103,107
N#Cc1c(N)n(-c2ccccc2N)c2nc3ccccc3nc12,347,112,103,95,96,109
CCCn1c(=N)c(C(=O)NC2CCCC2)cc2c(=O)n3cccc(C)c3nc21,217,94,345*,98,43*,95
Cc1nc2ccc(Br)cn2c1C(=O)N/N=C\c1ccccc1Cl,597,135,248*,124,86,126
Cc1[nH]c2ccccc2c1C(=O)C(C)OC(=O)C1CCC1 (configuration not stated),223,189*,103,64,68,57
Cc1ccc(S(=O)(=O)NCCc2ccncc2)cc1,428,100,223*[may fluoresce violet],u,62,17
